Measured values reported in ChEMBL document CHEMBL3745639, “Structure-activity relationships for lipoprotein lipase agonists that lower plasma triglycerides in vivo” (Eur J Med Chem, 2015).

Assays:
[1] = biological target: T1, Lipoprotein lipase (Bos taurus) (UniProt P11151); assay: Induction of bovine LPL stabilization using intralipid as substrate at 6.25 uM preincubated for 10 mins with human recombinant ANGPTL4 followed by substrate addition measured after 45 mins relative to control
T1 sequence (whole entry): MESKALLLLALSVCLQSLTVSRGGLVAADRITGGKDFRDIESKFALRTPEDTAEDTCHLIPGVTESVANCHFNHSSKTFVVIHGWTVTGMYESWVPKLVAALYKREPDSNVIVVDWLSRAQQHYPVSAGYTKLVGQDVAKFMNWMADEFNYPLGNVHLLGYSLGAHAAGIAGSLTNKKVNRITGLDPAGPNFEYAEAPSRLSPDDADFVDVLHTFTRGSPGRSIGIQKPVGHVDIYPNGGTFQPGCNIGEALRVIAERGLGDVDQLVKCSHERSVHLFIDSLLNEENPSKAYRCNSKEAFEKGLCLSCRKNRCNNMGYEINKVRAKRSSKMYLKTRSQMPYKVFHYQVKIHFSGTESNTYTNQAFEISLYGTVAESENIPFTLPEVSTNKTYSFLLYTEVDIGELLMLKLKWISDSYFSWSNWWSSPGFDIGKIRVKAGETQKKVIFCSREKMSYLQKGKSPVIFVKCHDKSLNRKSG
Summary of the method: (§1)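 Compound in DMSO in buffer (50 mM potassium phosphate pH 7.4, 0.15 M NaCl, 0.01% Triton X-100), with human ANGPTL4 N-terminal fragment (aa 26-184, 75 nM final) and bovine LPL (15 nM final). Preincubated 10 min at 25 °C with shaking. Stopped after 45 min with 2.5% Triton X-100, and NEFA measured enzymatically. Activity normalised between DMSO+LPL+ANGPTL4 (0%) and DMSO+LPL (100%).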

[2] = biological target: T1, Lipoprotein lipase (Bos taurus); assay: Induction of bovine LPL stabilization using intralipid as substrate at 25 uM preincubated for 10 mins with human recombinant ANGPTL4 followed by substrate addition measured after 45 mins relative to control; summary of the method: as §1
[3] = Half life in human hepatocytes at 1 uM; assay type: ADME, cell-based, Hepatocyte
Summary of the method: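 Freshly isolated human hepatocytes (0.5 x 10⁶ cells/ml) in Williams medium E with compound at 1 μM. Reaction started by adding cells. Sampled at 0, 10, 30 and 60 min in duplicate, quenched with acetonitrile containing warfarin, then LC-MS/MS.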

[4] = Kinetic aqueous solubility of the compound in PBS at pH 1.2 after 2 hrs by LC-Ms analysis; assay type: physicochemical; settings: read-out: Kinetic_solubility
Summary of the method: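 Kinetic solubility from a 10 mM DMSO stock diluted 1:100 (1% DMSO, maximum detectable 0.1 mM) into PBS pH 7.4 or HCl-adjusted PBS at about pH 1.2. Incubated at 37 °C for 2 h in sealed glass vials, centrifuged at 10000 x g, 37 °C, 20 min, then LC-MS/MS.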

Bile acid receptor = biological target: T2, Bile acid receptor (Homo sapiens, UniProt Q96RI1); assay: Agonist activity at FXR (unknown origin)
T2 sequence (Q96RI1 whole entry): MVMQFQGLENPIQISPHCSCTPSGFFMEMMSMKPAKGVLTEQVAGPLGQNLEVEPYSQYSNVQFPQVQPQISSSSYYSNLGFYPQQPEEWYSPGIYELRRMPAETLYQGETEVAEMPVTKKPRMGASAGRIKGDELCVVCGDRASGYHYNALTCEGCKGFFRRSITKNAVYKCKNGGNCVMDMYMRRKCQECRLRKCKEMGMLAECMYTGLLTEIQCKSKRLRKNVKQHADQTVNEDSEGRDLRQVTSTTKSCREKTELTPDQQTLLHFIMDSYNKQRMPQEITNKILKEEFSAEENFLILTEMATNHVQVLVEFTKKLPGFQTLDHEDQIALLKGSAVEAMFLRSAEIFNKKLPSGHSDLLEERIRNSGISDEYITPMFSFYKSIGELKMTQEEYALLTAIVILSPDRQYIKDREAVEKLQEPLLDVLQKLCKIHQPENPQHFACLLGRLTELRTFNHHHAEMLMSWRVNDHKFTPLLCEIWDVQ
Summary of the method: (§2)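 Single agonist-mode profiling at ten concentrations against FXR, PPARα, PPARγ and RXRα, run as an outside screening service.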

[5] = biological target: T3, Peroxisome proliferator-activated receptor gamma (Homo sapiens, UniProt P37231); assay: Agonist activity at PPARgamma (unknown origin); summary of the method: as §2
T3 sequence (P37231 whole entry): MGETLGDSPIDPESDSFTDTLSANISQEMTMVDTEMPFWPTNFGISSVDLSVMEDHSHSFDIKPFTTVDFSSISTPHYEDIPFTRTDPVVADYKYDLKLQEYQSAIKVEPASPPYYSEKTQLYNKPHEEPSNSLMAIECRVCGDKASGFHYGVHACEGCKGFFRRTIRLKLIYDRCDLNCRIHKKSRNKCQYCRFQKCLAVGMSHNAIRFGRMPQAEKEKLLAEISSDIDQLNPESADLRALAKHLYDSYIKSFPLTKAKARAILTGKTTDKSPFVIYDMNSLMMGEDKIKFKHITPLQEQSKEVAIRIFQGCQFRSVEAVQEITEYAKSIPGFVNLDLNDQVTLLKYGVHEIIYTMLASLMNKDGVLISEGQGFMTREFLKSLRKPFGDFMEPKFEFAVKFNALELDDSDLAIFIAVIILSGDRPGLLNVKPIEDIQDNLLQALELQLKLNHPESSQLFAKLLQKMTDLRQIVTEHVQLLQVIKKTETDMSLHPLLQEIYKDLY

[6] = biological target: T4, Retinoic acid receptor RXR-alpha (Homo sapiens, UniProt P19793); assay: Agonist activity at RXRalpha (unknown origin); summary of the method: as §2
T4 sequence (P19793 whole entry): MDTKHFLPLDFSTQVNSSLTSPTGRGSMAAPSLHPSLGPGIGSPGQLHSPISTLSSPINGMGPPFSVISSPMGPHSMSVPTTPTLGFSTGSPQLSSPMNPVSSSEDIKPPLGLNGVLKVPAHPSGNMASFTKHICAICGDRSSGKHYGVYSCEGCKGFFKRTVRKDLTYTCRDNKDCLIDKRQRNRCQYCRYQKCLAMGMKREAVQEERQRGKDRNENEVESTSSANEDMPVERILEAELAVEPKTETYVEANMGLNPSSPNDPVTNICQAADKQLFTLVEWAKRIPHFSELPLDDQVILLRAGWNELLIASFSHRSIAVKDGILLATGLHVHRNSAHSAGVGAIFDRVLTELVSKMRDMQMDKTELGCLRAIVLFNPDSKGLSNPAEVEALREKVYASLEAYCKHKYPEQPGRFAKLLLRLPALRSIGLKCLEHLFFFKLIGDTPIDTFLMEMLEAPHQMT

Activity [1]: 16%
Activity [2]: 97%
half-life at 1 µM [3]: > 2 h
solubility kinetic at 2 h [4]: < 2 µM
EC50 (Bile acid receptor): > 100 µM
EC50 [5]: > 100 µM
EC50 [6]: > 100 µM
Structure (SMILES): Cc1ccc(NC(=O)c2cc(-n3cc4ccc(C(=O)O)cc4n3)ccc2N2CCCCC2)cc1
